Measured values: ChEMBL document CHEMBL4392849, “Design, synthesis, evaluation and molecular modeling study of 4-N-phenylaminoquinolines for Alzheimer disease treatment” (Bioorg Med Chem Lett, 2019)

Key:
[1] = biological target: Cholinesterase (Equus caballus, UniProt P81908); experiment: Inhibition of equine serum BChE using butyrylthiocholine iodide as substrate preincubated for 15 mins followed by substrate addition by Ellman's method; assay type: single protein
In short: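 Ellman method run at pH 8.0 in 0.1 M sodium phosphate buffer. Compounds come from 10 mM DMSO stocks diluted in buffer. Enzyme solution is 0.05 U/ml and DTNB stock is 10 mM. These are held 15 min at 25°C, then 7.5 mM butyrylthiocholine iodide stock is added. Percent inhibition comes from hydrolysis rate with versus without inhibitor.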

[2] = biological target: Acetylcholinesterase (Electrophorus electricus, UniProt O42275); experiment: Inhibition of electric eel AChE using acetylthiocholine iodide as substrate preincubated for 15 mins followed by substrate addition by Ellman's method
Acetylcholinesterase, sequence (O42275 whole entry): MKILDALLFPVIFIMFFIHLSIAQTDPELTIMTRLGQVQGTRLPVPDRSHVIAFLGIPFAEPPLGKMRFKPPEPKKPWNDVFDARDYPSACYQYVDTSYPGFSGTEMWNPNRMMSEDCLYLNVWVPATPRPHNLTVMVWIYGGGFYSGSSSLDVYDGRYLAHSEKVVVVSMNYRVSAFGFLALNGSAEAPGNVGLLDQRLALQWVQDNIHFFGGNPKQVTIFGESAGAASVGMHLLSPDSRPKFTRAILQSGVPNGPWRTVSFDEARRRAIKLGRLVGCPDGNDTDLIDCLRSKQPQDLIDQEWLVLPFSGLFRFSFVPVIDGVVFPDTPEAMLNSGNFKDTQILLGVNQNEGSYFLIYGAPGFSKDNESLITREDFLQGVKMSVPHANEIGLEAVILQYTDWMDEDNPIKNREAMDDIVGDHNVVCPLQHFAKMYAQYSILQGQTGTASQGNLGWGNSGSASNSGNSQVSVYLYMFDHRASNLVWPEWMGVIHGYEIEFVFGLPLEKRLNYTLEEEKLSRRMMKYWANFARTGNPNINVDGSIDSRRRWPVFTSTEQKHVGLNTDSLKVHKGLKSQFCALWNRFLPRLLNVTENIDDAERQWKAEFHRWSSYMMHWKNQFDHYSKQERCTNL

Cholinesterase, sequence (P81908 whole entry): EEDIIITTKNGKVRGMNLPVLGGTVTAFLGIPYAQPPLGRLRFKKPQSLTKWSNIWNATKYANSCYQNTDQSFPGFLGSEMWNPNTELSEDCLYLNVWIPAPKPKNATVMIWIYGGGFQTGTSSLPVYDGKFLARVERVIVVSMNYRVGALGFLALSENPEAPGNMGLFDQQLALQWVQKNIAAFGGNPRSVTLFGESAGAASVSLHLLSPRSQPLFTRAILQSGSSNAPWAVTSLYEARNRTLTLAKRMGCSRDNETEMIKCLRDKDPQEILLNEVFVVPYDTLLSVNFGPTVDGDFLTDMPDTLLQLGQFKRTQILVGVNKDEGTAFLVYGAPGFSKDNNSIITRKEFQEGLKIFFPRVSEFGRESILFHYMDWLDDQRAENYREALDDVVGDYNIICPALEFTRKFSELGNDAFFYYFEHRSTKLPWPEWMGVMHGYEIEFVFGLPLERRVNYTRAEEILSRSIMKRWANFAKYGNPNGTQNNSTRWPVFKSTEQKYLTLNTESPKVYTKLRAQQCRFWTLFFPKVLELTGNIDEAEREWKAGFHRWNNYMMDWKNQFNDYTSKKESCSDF

Q: For `COc1cc2c(Nc3ccccc3)c([N+](=O)[O-])cnc2cc1OCCCN(C)Cc1ccccc1`, which IC50 [1] is on record?
A: 10.1 µM

Q: And the IC50 [2]?
A: 0.65 µM

Q: `COc1cc2c(Nc3ccc(Cl)cc3)c([N+](=O)[O-])cnc2cc1OCCC[n+]1ccccc1` was tested. Which IC50 [1] did it give?
A: 14.2 µM

Q: What about the IC50 [2] of the same compound?
A: 0.92 µM

Q: `COc1cc2c(Nc3cccc(Cl)c3)c([N+](=O)[O-])cnc2cc1OCCCN(C)Cc1ccccc1` was tested. Which IC50 [1] did it give?
A: 15.2 µM

Q: And the IC50 [2]?
A: 0.83 µM

Q: For `COc1cc2c(Nc3cccc(C)c3)c([N+](=O)[O-])cnc2cc1OCCCN(C)Cc1ccccc1`, which IC50 [1] is on record?
A: 2.78 µM

Q: And the IC50 [2]?
A: 1.86 µM

Q: How did the IC50 [1] turn out when `COc1cc2c(Nc3ccc(C)cc3)c([N+](=O)[O-])cnc2cc1OCCCN(C)Cc1ccccc1` was run?
A: 73.6 µM

Q: And the IC50 [2]?
A: 11.8 µM

Q: With `COc1cc2c(Nc3ccccc3C)c([N+](=O)[O-])cnc2cc1OCCCN(C)Cc1ccccc1` as the compound, how does the IC50 [1] read?
A: 29.7 µM

Q: And the IC50 [2]?
A: 10.1 µM

Q: What does the source list for `COc1cc2c(Nc3cccc(C(F)(F)F)c3)c([N+](=O)[O-])cnc2cc1OCCCN(C)Cc1ccccc1`?
A: IC50 [1]: 55.4 µM; IC50 [2]: 7.78 µM

Q: How did the IC50 [1] turn out when `COc1cc2c(Nc3ccccc3Cl)c([N+](=O)[O-])cnc2cc1OCCCN(C)Cc1ccccc1` was run?
A: 2.65 µM

Q: What about the IC50 [2] of the same compound?
A: 0.86 µM

Q: How did the IC50 [1] turn out when `COc1ccc(Nc2c([N+](=O)[O-])cnc3cc(OCCCN(C)Cc4ccccc4)c(OC)cc23)cc1` was run?
A: 50.4 µM

Q: What about the IC50 [2] of the same compound?
A: 10.9 µM

Q: `COc1cc2c(Nc3ccc(O)cc3)c([N+](=O)[O-])cnc2cc1OCCCN(C)Cc1ccccc1` was tested. Which IC50 [1] did it give?
A: 17.4 µM

Q: What about the IC50 [2] of the same compound?
A: 0.74 µM

Q: With `COc1cccc(Nc2c([N+](=O)[O-])cnc3cc(OCCCN(C)Cc4ccccc4)c(OC)cc23)c1` as the compound, how does the IC50 [1] read?
A: 9.19 µM

Q: What about the IC50 [2] of the same compound?
A: 1.72 µM

Q: How did the IC50 [1] turn out when `COc1ccccc1Nc1c([N+](=O)[O-])cnc2cc(OCCCN(C)Cc3ccccc3)c(OC)cc12` was run?
A: 8.67 µM

Q: And the IC50 [2]?
A: 7.9 µM

Q: With `COc1cc2c(Nc3ccc(Cl)cc3Cl)c([N+](=O)[O-])cnc2cc1OCCCN(C)Cc1ccccc1` as the compound, how does the IC50 [1] read?
A: 58.7 µM

Q: And the IC50 [2]?
A: 1.85 µM

Q: `COc1cc2c(Nc3ccc(Cl)cc3)c([N+](=O)[O-])cnc2cc1OCCCN(C)Cc1ccccc1` was tested. Which IC50 [1] did it give?
A: 17.4 µM

Q: What about the IC50 [2] of the same compound?
A: 1.88 µM

Q: With `COc1cc2c(Nc3cccc(O)c3)c([N+](=O)[O-])cnc2cc1OCCCN(C)Cc1ccccc1` as the compound, how does the IC50 [1] read?
A: 10.8 µM

Q: And the IC50 [2]?
A: 0.71 µM
